Results: ChEMBL document CHEMBL1122432, “Some adenine and adenosine methylene-bridged estrogens” (J Med Chem, 1983)

Experiments:
P388 [1] = experiment: (§1) Concentration required for 50% Inhibition of P388 murine leukemia cells; format: functional; settings: Mus musculus, read-out: ID50 (the source's name)
Summary of the method: (§2)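 Exponentially growing P388 murine leukemia cells were kept in medium with 10% horse serum and 1 μM mercaptoethanol. They were exposed to graded drug levels, and total cell numbers were counted 24 h later. IC50 is the concentration inhibiting growth by 50% over the test period.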

Sulfotransferase 1E1 = biological target: T1, Sulfotransferase 1E1 (Bos taurus, UniProt P19217); experiment: Inhibition of bovine estrogen sulfotransferase by the compound
T1 sequence (P19217 whole entry): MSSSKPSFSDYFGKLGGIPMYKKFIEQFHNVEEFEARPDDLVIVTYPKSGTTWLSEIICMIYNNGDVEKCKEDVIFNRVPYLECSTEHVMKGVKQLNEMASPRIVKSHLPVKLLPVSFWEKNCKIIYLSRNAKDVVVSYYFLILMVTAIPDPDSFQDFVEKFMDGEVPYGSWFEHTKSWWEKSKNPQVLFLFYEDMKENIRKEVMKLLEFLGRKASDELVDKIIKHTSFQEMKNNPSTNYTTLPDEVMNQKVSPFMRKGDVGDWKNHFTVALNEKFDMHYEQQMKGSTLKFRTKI
Summary of the method: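 Inhibitor was present at a fixed concentration in 90% aqueous Me2SO. Ki values were derived with relationships for competitive inhibitors.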

MCF7 [2] = experiment: Concentration required for 50% Inhibition of human breast cancer cell line MCF-7; format: functional; settings: read-out: ID50 (the source's name)
Summary of the method: (§3)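 Human breast cancer cells were grown in glass vials in medium with 5% calf serum and treated in log phase. Compounds were dissolved in Me2SO and diluted in medium to a final solvent concentration of at most 0.2%. Growth was followed over 2-3 days, or 5 days where noted. IC30 and IC50 are the concentrations giving 30% and 50% growth inhibition. Values average two or more experiments.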

MCF7 [3] = experiment: Concentration required for 30% Inhibition of human breast cancer cell line MCF-7; format: functional; summary of the method: as §3
MCF7 [4] = experiment: Concentration required for 30% Inhibition of human breast cancer cell line MCF-7; NA means no inhibition at -20 concentration; format: functional, cell-based; summary of the method: as §3
P388 [5] = experiment: as §1; format: functional, Mus musculus; summary of the method: as §2
MCF7 [6] = experiment: Inhibition of human breast cancer cell line MCF-7; format: functional; settings: for IC50: read-out: ID50 (the source's name)
Summary of the method: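 MCF-7 breast cancer cells were grown in sterile glass scintillation vials in medium with 5% calf serum and treated in log phase. Compounds were dissolved in Me₂SO and diluted in medium, with final solvent ≤0.2%. Growth was measured over 2-3 days, or 5 days where footnoted. IC₃₀/IC₅₀ is the concentration inhibiting growth by 30/50% over the test period, averaged from two or more experiments.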

C[C@]12CC[C@@H]3c4ccc(OCCCOC[C@H]5OC(n6cnc7c(N)ncnc76)[C@H](O)[C@@H]5O)c([N+](=O)[O-])c4CC[C@H]3[C@@H]1CCC2=O (stereo not given in full) showed an IC50 (P388 [1]) of 15 µM, a Ki (Sulfotransferase 1E1) of 84 µM and an IC50 (MCF7 [2]) of 6.4 µM. It also gave an ID30 (MCF7 [3]) of 3.6 µM.
Compound C[C@]12CC[C@@H]3c4ccc(OCCOC[C@H]5OC(n6cnc7c(N)ncnc76)[C@H](O)[C@@H]5O)c([N+](=O)[O-])c4CC[C@H]3[C@@H]1CCC2=O (stereo not given in full) has an IC50 (P388 [1]) of 70 µM, a Ki (Sulfotransferase 1E1) of 32 µM and an IC50 (MCF7 [2]) greater than 10 µM. It also gave an ID30 (MCF7 [3]) of 11 µM.
In the case of C[C@]12CC[C@@H]3c4ccc(OCCCn5cnc6c(N)ncnc65)c([N+](=O)[O-])c4CC[C@H]3[C@@H]1CCC2=O, the ID30 (MCF7 [4]) is reported as “Not Active” and the Ki (Sulfotransferase 1E1) is reported as 350 µM.
C[C@]12CC[C@@H]3c4ccc(OCCn5cnc6c(N)ncnc65)c([N+](=O)[O-])c4CC[C@H]3[C@@H]1CCC2=O showed an IC50 (P388 [1]) of 30 µM, a Ki (Sulfotransferase 1E1) of 1000 µM and an IC50 (MCF7 [2]) of 10 µM. It also gave an ID30 (MCF7 [3]) of 7.8 µM.
For C[C@]12CC[C@@H]3c4ccc(OCCCCn5cnc6c(N)ncnc65)c([N+](=O)[O-])c4CC[C@H]3[C@@H]1CCC2=O, the ID50 (P388 [5]) was 5 µM, the Ki (Sulfotransferase 1E1) was 140 µM and the IC50 (MCF7 [2]) was 4 µM. It also gave an ID30 (MCF7 [3]) of 2.1 µM.
For C[C@]12CC[C@@H]3c4ccc(OCCCn5cnc6c(N)ncnc65)cc4CC[C@H]3[C@@H]1CCC2=O, the ID30 (MCF7 [4]) was “Not Active” and the Ki (Sulfotransferase 1E1) was 1000 µM.
C[C@]12CC[C@@H]3c4ccc(OP(=O)(O)OP(=O)(O)OC[C@H]5O[C@@H](n6c(Br)nc7c(N)ncnc76)[C@H](O)[C@@H]5OP(=O)(O)O)cc4CC[C@H]3[C@@H]1CCC2=O was tested, and the Ki (Sulfotransferase 1E1) was 0.25 µM.
Compound COc1ccc2c(c1[N+](=O)[O-])CC[C@@H]1[C@@H]2CC[C@]2(C)C(=O)CC[C@@H]12 has an ID30 (MCF7 [6]) greater than 10 µM and an IC50 (MCF7 [6]) greater than 10 µM.
Work on O=c1[nH]cc(F)c(=O)[nH]1 [FLUOROURACIL] yielded an ID30 (MCF7 [6]) of 0.2 µM and an IC50 (MCF7 [6]) of 0.3 µM.
